# Active and inactive are the calls of the source. The rule behind the calls is not given here.
# What was measured:
# [1] = molecular target: T1, Prostaglandin D2 receptor 2 (Homo sapiens, UniProt Q9Y5Y4); test: Displacement of [3H]-PGD2 from CRTh2 receptor by scintillation proximity assay
# T1 sequence (Q9Y5Y4 whole entry): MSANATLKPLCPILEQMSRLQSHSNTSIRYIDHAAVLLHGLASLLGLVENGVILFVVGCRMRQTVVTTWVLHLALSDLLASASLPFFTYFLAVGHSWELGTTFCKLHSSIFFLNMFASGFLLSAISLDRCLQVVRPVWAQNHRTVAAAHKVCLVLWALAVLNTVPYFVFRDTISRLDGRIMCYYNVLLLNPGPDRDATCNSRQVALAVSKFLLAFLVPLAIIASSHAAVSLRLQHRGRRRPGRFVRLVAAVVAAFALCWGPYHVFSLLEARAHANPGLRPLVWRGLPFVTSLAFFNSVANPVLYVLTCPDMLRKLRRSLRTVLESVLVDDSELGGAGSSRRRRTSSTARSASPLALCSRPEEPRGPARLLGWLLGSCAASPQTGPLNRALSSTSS
# [2] = Intrinsic clearance in rat hepatocytes assessed per 1 x 10^6 cells
# [3] = Intrinsic clearance in human liver microsomes
# [4] = Lipophilicity, log D of the compound at pH 7.4; details: buffer
# [5] = molecular target: T1, Prostaglandin D2 receptor 2; test: Antagonist activity at human CRTh2 receptor expressed in HEK cells assessed as inhibition of PGD2-induced calcium flux; format: functional, cell-based, HEK293
# Procedure, shortened: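 PGD2-driven Ca2+ flux in HEK cells transfected with human CRTh2, read as antagonism of the response.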
# [6] = molecular target: T2, Prostaglandin D2 receptor 2 (Homo sapiens) (UniProt Q9Y5Y4); test: Displacement of [3H]-PGD2 from CRTh2 receptor at 10 uM by scintillation proximity assay
# T2 sequence (whole entry): T1 sequence (Q9Y5Y4 whole entry)
# Procedure, shortened: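 Scintillation proximity binding with [3H]-PGD2 as radioligand; reported values are means of more than 2 measurements.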
# [7] = molecular target: T2, Prostaglandin D2 receptor 2 (Homo sapiens); test: Partial agonist activity at human CRTh2 receptor expressed in HEK cells assessed as stimulation of calcium flux; format: functional, cell-based; details: HEK293
# [8] = molecular target: T2, Prostaglandin D2 receptor 2 (Homo sapiens); details: HEK293, 10 uM
IC50 [1] [nM],hepatocyte CLint [2] [µL/min/1e6 cells],microsomal CLint ([3]; liver microsomes) [µL/min/mg],also measured,SMILES
0.6,5,10,–,CS(=O)(=O)c1ccc(-c2cc(Cl)ccc2OCC(=O)O)c(Cl)c1
251,47,12,logD [4]: 0.3,COc1ccc(-c2cc(C(F)(F)F)ccc2OCC(=O)O)cc1
0.3,< 5,< 3,–,CCS(=O)(=O)c1ccc(-c2cc(C(F)(F)F)ccc2OCC(=O)O)c(Cl)c1
178,–,–,logD [4]: 0.3,CCC(Oc1ccc(C(F)(F)F)cc1-c1ccc(S(=O)(=O)CC)cc1C)C(=O)O (centres undefined)
251,–,–,IC50 [5]: 178 nM,O=C(O)COc1ccc([N+](=O)[O-])cc1-c1ccccc1
126,–,–,–,N#Cc1ccc(-c2cc(C(F)(F)F)ccc2OCC(=O)O)cc1
5650,29,< 3,logD [4]: 2.8,CCS(=O)(=O)c1ccc(-c2cc(C(F)(F)F)ccc2OCC(N)=O)c(C)c1
0.2,< 3,–,microsomal CLint ([3]; microsomes): < 3 µL/min/mg; logD [4]: 0.2,Cc1ccc(C#N)cc1-c1cc(C(F)(F)F)ccc1OCC(=O)O
1.6,23,< 3,–,CCS(=O)(=O)c1ccc(-c2cc(C(F)(F)F)ccc2O[C@H](C)C(=O)O)c(C)c1
–,–,–,inhibition [6]: 41%,O=C(O)COc1ccccc1-c1ccccc1
36,< 3,< 3,Activity [7]: Active,CS(=O)(=O)c1ccc(-c2cc(C(F)(F)F)ccc2OCC(=O)O)cc1
1.3,18,9,logD [4]: 0.7,CCN(CC)S(=O)(=O)c1ccc(-c2cc(C(F)(F)F)ccc2OCC(=O)O)cc1
1.5,< 3,7,–,CCS(=O)(=O)c1ccc(-c2cc(Cl)ccc2OCC(=O)O)c(Cl)c1
293,–,–,–,CCS(=O)(=O)c1ccc(-c2cc(Cl)ccc2OCC(=O)O)c(C(F)(F)F)c1
0.2,< 3,–,microsomal CLint ([3]; microsomes): < 4 µL/min/mg,N#Cc1ccc(F)c(-c2cc(C(F)(F)F)ccc2OCC(=O)O)c1
7.9,4,–,microsomal CLint ([3]; microsomes): < 3 µL/min/mg,CCS(=O)(=O)c1ccc(-c2cc(Cl)ccc2OCC(=O)O)c(F)c1
19,< 3,7,–,CCS(=O)(=O)c1ccc(-c2cc(Cl)ccc2OCC(=O)O)cc1
316,7,< 3,IC50 [5]: 158 nM,O=C(O)COc1ccc(Br)cc1-c1ccccc1
251,–,–,–,O=C(O)COc1ccc(Cl)cc1-c1ccccc1
541,6,< 3,Activity [7]: Active,CS(=O)(=O)c1ccc(OCC(=O)O)c(-c2ccccc2)c1
355,< 3,6,IC50 [5]: 251 nM,N#Cc1ccc(OCC(=O)O)c(-c2ccccc2)c1
8.9,–,–,–,CCSc1ccc(-c2cc(C(F)(F)F)ccc2OCC(=O)O)cc1

IC50 [1] [nM],hepatocyte CLint [2] [µL/min/1e6 cells],microsomal CLint ([3]; liver microsomes) [µL/min/mg],also measured,SMILES
56,< 3,12,–,CCS(=O)(=O)c1cccc(-c2cc(C(F)(F)F)ccc2OCC(=O)O)c1
2.5,25,< 4,–,CCS(=O)(=O)c1ccc(-c2cc(C(F)(F)F)ccc2CCC(=O)O)c(C)c1
50,< 3,11,logD [4]: 0.9,O=C(O)COc1ccc(C(F)(F)F)cc1-c1ccc(Cl)cc1
< 0.4,< 3,< 3,logD [4]: 0.1,N#Cc1cccc(-c2cc(C(F)(F)F)ccc2OCC(=O)O)c1
–,13,–,microsomal CLint ([3]; microsomes): < 3 µL/min/mg,CCc1ccc(OCC(=O)O)c(-c2ccc(S(C)(=O)=O)cc2)c1
2.2,–,–,–,CN(c1ccc(-c2cc(F)ccc2OCC(=O)O)c(Cl)c1)S(C)(=O)=O
126,13,6,–,O=C(O)COc1ccc(C(F)(F)F)cc1-c1ccc2c(c1)CCS2(=O)=O
0.1,–,–,–,CN(c1ccc(-c2cc(C(F)(F)F)ccc2OCC(=O)O)c(Cl)c1)S(C)(=O)=O
3980,–,–,–,CCS(=O)(=O)c1ccc(-c2cc(C(F)(F)F)ccc2OC(C)(C)C(=O)O)c(C)c1
2,20,–,microsomal CLint ([3]; microsomes): < 3 µL/min/mg; logD [4]: 1.4,O=C(O)COc1ccc(C(F)(F)F)cc1-c1ccccc1-c1ccccc1
1780,–,–,IC50 [5]: 501 nM,O=C(O)COc1ccc(-c2nccs2)cc1-c1ccccc1
0.6,< 5,< 3,–,C[C@@H](Oc1ccc(C(F)(F)F)cc1-c1cccc(C#N)c1)C(=O)O
0.6,< 3,< 3,logD [4]: 0,CCS(=O)(=O)c1ccc(-c2cc(C(F)(F)F)ccc2O[C@H](C)C(=O)O)c(Cl)c1
10,9,6,–,CCCCOc1ccccc1-c1cc(C(F)(F)F)ccc1OCC(=O)O
794,< 3,12,IC50 [5]: 708 nM,Cc1ccc(OCC(=O)O)c(-c2ccccc2)c1
0.2,–,–,–,CS(=O)(=O)c1ccc(-c2cc(C(F)(F)F)ccc2OCC(=O)O)c(Cl)c1
8910,64,< 3,inhibition [8]: 17%,Nc1ccc(OCC(=O)O)c(-c2ccccc2)c1
0.4,< 3,< 3,–,Cc1cc(N(C)S(C)(=O)=O)ccc1-c1cc(C(F)(F)F)ccc1OCC(=O)O
355,10,–,–,CCS(=O)(=O)c1ccc(-c2cc(C(F)(F)F)ccc2O[C@@H](C)C(=O)O)c(C)c1
891,–,–,–,CCS(=O)(=O)c1ccc(-c2cc(C(F)(F)F)ccc2OCc2nnn[nH]2)c(C)c1
0.8,< 3,13,–,CN(c1ccc(-c2cc(C(F)(F)F)ccc2OCC(=O)O)cc1)S(C)(=O)=O
4.1,–,–,–,CCS(=O)(=O)c1ccc(-c2cc(Cl)ccc2OCC(=O)O)c(C)c1

# — ChEMBL document CHEMBL1777748 (Bioorg Med Chem Lett, 2011)
